The target of experiment [1] is T1, Growth factor receptor-bound protein 2 (Homo sapiens, UniProt P62993). The experiment is described as follows: In vitro binding affinity for growth factor receptor bound protein 2 SH2 domain from human breast cancer cells. In kind it is cell-based, Cancer cell lines. Put shortly: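 SPR: Grb2 SH2 protein (b-Grb2) amine-coupled to CM5 dextran chip at 2500-5000 RU. Ligands 1.25-1500 nM in PBS pH 7.4 running buffer, injected at 25 °C in increasing order, in duplicate, 1 min association, 3 min dissociation, no regeneration. Double-referenced against a blank surface and buffer injections. KD from global fit (1:1 or heterogeneity model) of at least four independent data sets.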
Target sequence in this assay (P62993 whole entry, the tested form may be a part): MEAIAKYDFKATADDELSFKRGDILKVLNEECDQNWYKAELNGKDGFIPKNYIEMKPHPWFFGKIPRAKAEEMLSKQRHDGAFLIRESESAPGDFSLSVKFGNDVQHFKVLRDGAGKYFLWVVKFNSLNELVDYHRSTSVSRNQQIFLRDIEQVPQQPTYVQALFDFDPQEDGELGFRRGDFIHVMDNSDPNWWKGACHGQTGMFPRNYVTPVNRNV

Experiment [2] has as its target T1, Growth factor receptor-bound protein 2. The experiment is described as follows: In vitro dissociation rate constant for growth factor receptor bound protein 2 SH2 domain from human breast cancer cells. Particulars: cancer cell lines.
Target sequence in this assay (P62993 whole entry, the tested form may be a part): as above
For experiment [3] the target is unchanged. The experiment is described as follows: In vitro relative association value for growth factor receptor bound protein 2 SH2 domain from human breast cancer cells. The experiment is classed as cell-based. As to conditions: Cancer cell lines.
Target sequence in this assay (P62993 whole entry, looked up, the tested form may be a part): as the sequence (P62993 whole entry, the tested form may be a part) above

pKd: −log10 of the molar value. Where “and” joins values, the source holds several entries; their conditions need not be identical. Equal values may be shown once.

In general, pKd refers to the negative decadic logarithm of the Kd, by convention in mol/L. As usually defined, the koff is the first-order rate constant of dissociation. The low end stands for slow dissociation, the high end for fast dissociation.

On to `C[C@@]1(Cc2ccc(P(=O)(O)O)cc2)NC(=O)CC(c2ccc(CP(=O)(O)O)cc2)/C=C/C[C@@H](Cc2cccc3ccccc23)CNC(=O)[C@H](CC(N)=O)NC1=O` (stereo in doubt; 10), for which the negative-log Kd (pKd) in experiment [1] is 8.64 and 8.37.
Take `C[C@@]1(Cc2ccc(P(=O)(O)O)cc2)NC(=O)CC(c2ccc(CP(=O)(O)O)cc2)/C=C/C[C@@H](Cc2cccc3ccccc23)CNC(=O)[C@H](CC(N)=O)NC1=O` (stereo in doubt; 10A) [listing 1 of 2 here]: the koff in experiment [2] is 0.00063 s⁻¹. Also, the pKd in experiment [1] was 10.01.
Take `C[C@@]1(Cc2ccc(P(=O)(O)O)cc2)NC(=O)CC(c2ccc(CP(=O)(O)O)cc2)/C=C/C[C@@H](Cc2cccc3ccccc23)CNC(=O)[C@H](CC(N)=O)NC1=O` (stereo in doubt; 10B) [listing 1 of 2 here]: the Ka in experiment [3] is 230000 1/M·1/S.
For the compound `C[C@@]1(Cc2ccc(P(=O)(O)O)cc2)NC(=O)CC(c2ccc(CP(=O)(O)O)cc2)/C=C/C[C@@H](Cc2cccc3ccccc23)CNC(=O)[C@H](CC(N)=O)NC1=O` (stereo in doubt; 10B) [listing 2 of 2 here], the koff in experiment [2] is 0.018 s⁻¹. The compound also showed a pKd in experiment [1] of 7.14.
In the case of `C[C@@]1(Cc2ccc(P(=O)(O)O)cc2)NC(=O)CC(c2ccc(CP(=O)(O)O)cc2)/C=C/C[C@@H](Cc2cccc3ccccc23)CNC(=O)[C@H](CC(N)=O)NC1=O` (stereo in doubt; 10A) [listing 2 of 2 here], the Ka in experiment [3] was 6.5e+06 1/M·1/S.

The values above are taken from ChEMBL document CHEMBL1142651, “Design and synthesis of conformationally constrained Grb2 SH2 domain binding peptides employing alpha-methylphenylalanyl based phosphotyrosyl mimetics” (J Med Chem, 2005).
